Results from publication PMC5483893 (Journal of Medicinal Chemistry, 2017).

Columns and labels:
[1] = system: total α-tubulin in QBI-293 cells; assay: Total α-tubulin ELISA; assay type: cell-based; conditions: at doses typically required to induce an elevation in AcTub
In short: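 QBI-293 cells were plated at 6 × 10⁵ cells/well, grown overnight at 37 °C and 5% CO₂, then given fresh medium with vehicle (DMSO) or 1 and 10 μM test compound for 4 h. Lysis was in RIPA with protease inhibitors, 1 mM PMSF and 1 μM TSA, followed by 100000g for 30 min at 4 °C. Supernatant was BCA-normalized and α-tubulin measured by ELISA as fold-change versus vehicle. Samples were run at least in triplicate; significance was by two-tailed unpaired t test.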

[2] = system: acetylated α-tubulin (AcTub) in QBI-293 cells; assay: Acetyl-tubulin assay; assay type: cell-based; conditions: for shape of concentration–response in the AcTub assay: comparison of 1 and 10 μM; for MT activity (AcTub increase), inactive compounds: QBI-293 cells, 1 and 10 μM; for elevation in AcTub without decrease of α-tubulin: 1 or 10 μM
In short: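 QBI-293 cells kept at 37 °C, 5% CO₂, trypsinised and plated at 6 × 10⁵ cells/well, then exposed overnight-later to vehicle (DMSO) or test compound for 4 h. Lysis in RIPA with protease inhibitors, 1 mM PMSF and 1 μM TSA; 100000g spin, 30 min, 4 °C. BCA protein, then AcTub ELISA. Fold-change versus vehicle, at least triplicate, two-tailed unpaired t test.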

Row | SMILES | MT activity (AcTub increase), inactive compounds [2] | elevation in AcTub without decrease of α-tubulin [2] | other results
1 | COc1cc(F)c(-c2c(Cl)nc(C)n2-c2ccc(Cl)cc2)c(F)c1 [Compound 2, 4-Chloro-1-(4-chlorophenyl)-5-(2,6-difluoro-4-methoxyphenyl)-2-methyl-1H-imidazole] | – | – | effect on total α-tubulin levels [1]: cause a significant reduction in total α-tubulin levels; shape of concentration–response in the AcTub assay [2]: bell-shaped concentration–response relationship
2 | Fc1cc(F)c(-c2cncn2-c2ccc(Cl)cc2)c(F)c1 [Compound 25, 1-(4-Chlorophenyl)-5-(2,4,6-trifluorophenyl)-1H-imidazole] | do not cause a detectable increase in AcTub | – | –
3 | COc1ccc(-n2cncc2-c2c(F)cc(F)cc2F)cc1 [Compound 26, 1-(4-Methoxyphenyl)-5-(2,4,6-trifluorophenyl)-1H-imidazole] | do not cause a detectable increase in AcTub | – | –
4 | Cc1ncn(-c2ccc(Cl)cc2)c1-c1c(F)ccc(Cl)c1F [Compound 29, 5-(3-Chloro-2,6-difluorophenyl)-1-(4-chlorophenyl)-4-methyl-1H-imidazole] | – | produce an elevation in AcTub at 1 or 10 μM without decreasing α-tubulin level | –
5 | Cc1nc(Cl)n(-c2ccc(Cl)cc2)c1-c1c(F)ccc(Cl)c1F [Compound 30, 2-Chloro-5-(3-chloro-2,6-difluorophenyl)-1-(4-chlorophenyl)-4-methyl-1H-imidazole] | – | – | effect on total α-tubulin levels [1]: cause a significant reduction in total α-tubulin levels
6 | Cc1nc(C)n(-c2ccc(Cl)cc2)c1-c1c(F)ccc(Cl)c1F [Compound 31, 5-(3-Chloro-2,6-difluorophenyl)-1-(4-chlorophenyl)-2,4-dimethyl-1H-imidazole] | – | produce an elevation in AcTub at 1 or 10 μM without decreasing α-tubulin level | –
7 | Cc1ncc(-c2c(F)ccc(F)c2F)n1-c1ccc(Cl)cc1 [Compound 34, 1-(4-Chlorophenyl)-2-methyl-5-(2,3,6-trifluorophenyl)-1H-imidazole] | – | – | effect on total α-tubulin levels [1]: cause a significant reduction in total α-tubulin levels
8 | Cc1ncn(-c2ccc(Cl)cc2)c1-c1c(F)ccc(F)c1F [Compound 35, 1-(4-Chlorophenyl)-4-methyl-5-(2,3,6-trifluorophenyl)-1H-imidazole] | – | produce an elevation in AcTub at 1 or 10 μM without decreasing α-tubulin level | –
9 | Cc1nc(Cl)n(-c2ccc(Cl)cc2)c1-c1c(F)ccc(F)c1F [Compound 36, 2-Chloro-1-(4-chlorophenyl)-4-methyl-5-(2,3,6-trifluorophenyl)-1H-imidazole] | – | produce an elevation in AcTub at 1 or 10 μM without decreasing α-tubulin level | –
10 | Fc1cccc(F)c1-c1cncn1-c1ccc(OC(F)(F)F)cc1 [Compound 42, 5-(2,6-Difluorophenyl)-1-(4-(trifluoromethoxy)phenyl)-1H-imidazole] | do not cause a detectable increase in AcTub | – | –
11 | Fc1cccc(F)c1-c1cncn1-c1ccc(Cl)cc1 [Compound 43, 1-(4-Chlorophenyl)-5-(2,6-difluorophenyl)-1H-imidazole] | do not cause a detectable increase in AcTub | – | –
12 | Cc1cc(F)c(-c2cncn2-c2ccc(Cl)cc2)c(F)c1 [Compound 48, 1-(4-Chlorophenyl)-5-(2,6-difluoro-4-methylphenyl)-1H-imidazole] | do not cause a detectable increase in AcTub | – | –
13 | COc1ccc(F)c(-c2cncn2-c2ccc(Cl)cc2)c1F [Compound 49, 1-(4-Chlorophenyl)-5-(2,6-difluoro-3-methoxyphenyl)-1H-imidazole] | do not cause a detectable increase in AcTub | – | –
14 | Clc1ccc(-n2cncc2-c2ccccc2)cc1 [Compound 50, 1-(4-Chlorophenyl)-5-phenyl-1H-imidazole] | essentially devoid of MT activity | – | –
15 | Fc1cccc(F)c1-c1cncn1-c1ccccc1 [Compound 52, 5-(2,6-Difluorophenyl)-1-phenyl-1H-imidazole] | do not cause a detectable increase in AcTub | – | –
16 | Fc1cccc(F)c1-c1cncn1-c1ccccc1Cl [Compound 53, 1-(2-Chlorophenyl)-5-(2,6-difluorophenyl)-1H-imidazole] | do not cause a detectable increase in AcTub | – | –
17 | Fc1cc(F)c(-c2c(Cl)ncn2-c2ccc(Cl)cc2)c(F)c1 [Compound 54, 4-Chloro-1-(4-chlorophenyl)-5-(2,4,6-trifluorophenyl)-1H-imidazole] | – | produce an elevation in AcTub at 1 or 10 μM without decreasing α-tubulin level | –

Row | SMILES | MT activity (AcTub increase), inactive compounds [2] | elevation in AcTub without decrease of α-tubulin [2] | other results
18 | COc1cc(F)c(-c2c(Cl)nc(Cl)n2-c2ccc(Cl)cc2)c(F)c1 [Compound 58, 2,4-Dichloro-1-(4-chlorophenyl)-5-(2,6-difluoro-4-methoxyphenyl)-1H-imidazole] | – | – | effect on total α-tubulin levels [1]: cause a significant reduction in total α-tubulin levels; shape of concentration–response in the AcTub assay [2]: bell-shaped concentration–response relationship
19 | COc1ccc(-n2cnc(Cl)c2-c2c(F)cc(F)cc2F)cc1 [Compound 59, 4-Chloro-1-(4-methoxyphenyl)-5-(2,4,6-trifluorophenyl)-1H-imidazole] | – | produce an elevation in AcTub at 1 or 10 μM without decreasing α-tubulin level | –
20 | COc1ccc(-n2c(-c3c(F)cc(F)cc3F)cnc2Cl)cc1 [Compound 60, 2-Chloro-1-(4-methoxyphenyl)-5-(2,4,6-trifluorophenyl)-1H-imidazole] | – | produce an elevation in AcTub at 1 or 10 μM without decreasing α-tubulin level | –
21 | Cc1ccc(F)c(-c2c(Cl)ncn2-c2ccc(Cl)cc2)c1F [Compound 62, 4-Chloro-1-(4-chlorophenyl)-5-(2,6-difluoro-3-methylphenyl)-1H-imidazole] | – | – | effect on total α-tubulin levels [1]: cause a significant reduction in total α-tubulin levels
22 | Cc1ccc(F)c(-c2cnc(Cl)n2-c2ccc(Cl)cc2)c1F [Compound 63, 2-Chloro-1-(4-chlorophenyl)-5-(2,6-difluoro-3-methylphenyl)-1H-imidazole] | – | – | effect on total α-tubulin levels [1]: cause a significant reduction in total α-tubulin levels
23 | Fc1ccc(Cl)c(F)c1-c1c(Cl)ncn1-c1ccc(Cl)cc1 [Compound 64, 4-Chloro-5-(3-chloro-2,6-difluorophenyl)-1-(4-chlorophenyl)-1H-imidazole] | – | produce an elevation in AcTub at 1 or 10 μM without decreasing α-tubulin level | –
24 | Cc1nc(Cl)c(-c2c(F)ccc(Cl)c2F)n1-c1ccc(Cl)cc1 [Compound 65, 4-Chloro-5-(3-chloro-2,6-difluorophenyl)-1-(4-chlorophenyl)-2-methyl-1H-imidazole] | – | – | effect on total α-tubulin levels [1]: cause a significant reduction in total α-tubulin levels
25 | Fc1ccc(Cl)c(F)c1-c1cnc(Cl)n1-c1ccc(Cl)cc1 [Compound 66, 2-Chloro-5-(3-chloro-2,6-difluorophenyl)-1-(4-chlorophenyl)-1H-imidazole] | – | – | effect on total α-tubulin levels [1]: cause a significant reduction in total α-tubulin levels
26 | Fc1cc(-n2c(-c3c(F)ccc(F)c3F)cnc2Cl)ccc1Cl [Compound 72, 2-Chloro-1-(4-chloro-3-fluorophenyl)-5-(2,3,6-trifluorophenyl)-1H-imidazole] | – | produce an elevation in AcTub at 1 or 10 μM without decreasing α-tubulin level | –
27 | Fc1cc(F)c(-c2c(Cl)ncn2-c2ccc(Cl)nc2)c(F)c1 [Compound 73, 2-Chloro-5-(4-chloro-5-(2,4,6-trifluorophenyl)-1H-imidazol-1-yl)pyridine] | – | – | effect on total α-tubulin levels [1]: cause a significant reduction in total α-tubulin levels
28 | Cc1nc(Cl)c(-c2c(F)cc(F)cc2F)n1-c1ccc(Cl)nc1 [Compound 74, 2-Chloro-5-(4-chloro-2-methyl-5-(2,4,6-trifluorophenyl)-1H-imidazol-1-yl)pyridine] | – | produce an elevation in AcTub at 1 or 10 μM without decreasing α-tubulin level | –
29 | Fc1ccc(-c2cnc(Cl)n2-c2ccc(Cl)cc2)cc1 [Compound 75, 2-Chloro-1-(4-chlorophenyl)-5-(4-fluorophenyl)-1H-imidazole] | essentially devoid of MT activity | – | –
30 | Fc1ccc(-c2c(Cl)ncn2-c2ccc(Cl)cc2)cc1 [Compound 76, 4-Chloro-1-(4-chlorophenyl)-5-(4-fluorophenyl)-1H-imidazole] | essentially devoid of MT activity | – | –
31 | Fc1cc(Cl)ccc1-n1cnc(Cl)c1-c1c(F)cccc1F [Compound 78, 4-Chloro-1-(4-chloro-2-fluorophenyl)-5-(2,6-difluorophenyl)-1H-imidazole] | – | produce an elevation in AcTub at 1 or 10 μM without decreasing α-tubulin level | –
32 | Fc1ccc(F)c(-c2c(Cl)ncn2-c2ccc(Cl)cc2)c1 [Compound 80, 4-Chloro-1-(4-chlorophenyl)-5-(2,5-difluorophenyl)-1H-imidazole] | inactive | – | –
33 | Cc1nc(Cl)c(-c2c(F)cccc2F)n1-c1ccc(Cl)cc1 [Compound 85, 4-Chloro-1-(4-chlorophenyl)-5-(2,6-difluorophenyl)-2-methyl-1H-imidazole] | – | – | effect on total α-tubulin levels [1]: cause a significant reduction in total α-tubulin levels
34 | Fc1cccc(F)c1-c1c(Cl)ncn1-c1ccccc1Cl [Compound 102, 4-Chloro-1-(2-chlorophenyl)-5-(2,6-difluorophenyl)-1H-imidazole] | – | produce an elevation in AcTub at 1 or 10 μM without decreasing α-tubulin level | –
